Activity calls are given as the source filed them.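 Rule for the calls, unless noted: active = viability at or below 30% in both replicate assays; inconclusive = viability at or below 30% in just one of the two assays; inactive = the rest.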
Columns and labels:
[1] = Her2 expression decrease, cell viability multiplex – SKBR3 breast tumor cells, AlphaScreen, ATP viability, primary screen (AID 461;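 active = Her2 level under about 52% in both replicate screens, with viability over 70% of control, limit read from the data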;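 for Her2 level: lower value means less Her2 protein in the cells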;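 for viability: percent of carrier control wells set as 100% viability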); details: SKBR3 Her2 protein level, 18-24 h, measured here: SKBR3 viability, ATP luminescence, at 10 µM
[2] = target: Receptor tyrosine-protein kinase erbB-2 (Homo sapiens) (UniProt P04626); assay: as above; details: 18-24 h, at 10 µM, stronger effect = lower value
Sequence of Receptor tyrosine-protein kinase erbB-2 (Homo sapiens) (P04626 whole entry, looked up): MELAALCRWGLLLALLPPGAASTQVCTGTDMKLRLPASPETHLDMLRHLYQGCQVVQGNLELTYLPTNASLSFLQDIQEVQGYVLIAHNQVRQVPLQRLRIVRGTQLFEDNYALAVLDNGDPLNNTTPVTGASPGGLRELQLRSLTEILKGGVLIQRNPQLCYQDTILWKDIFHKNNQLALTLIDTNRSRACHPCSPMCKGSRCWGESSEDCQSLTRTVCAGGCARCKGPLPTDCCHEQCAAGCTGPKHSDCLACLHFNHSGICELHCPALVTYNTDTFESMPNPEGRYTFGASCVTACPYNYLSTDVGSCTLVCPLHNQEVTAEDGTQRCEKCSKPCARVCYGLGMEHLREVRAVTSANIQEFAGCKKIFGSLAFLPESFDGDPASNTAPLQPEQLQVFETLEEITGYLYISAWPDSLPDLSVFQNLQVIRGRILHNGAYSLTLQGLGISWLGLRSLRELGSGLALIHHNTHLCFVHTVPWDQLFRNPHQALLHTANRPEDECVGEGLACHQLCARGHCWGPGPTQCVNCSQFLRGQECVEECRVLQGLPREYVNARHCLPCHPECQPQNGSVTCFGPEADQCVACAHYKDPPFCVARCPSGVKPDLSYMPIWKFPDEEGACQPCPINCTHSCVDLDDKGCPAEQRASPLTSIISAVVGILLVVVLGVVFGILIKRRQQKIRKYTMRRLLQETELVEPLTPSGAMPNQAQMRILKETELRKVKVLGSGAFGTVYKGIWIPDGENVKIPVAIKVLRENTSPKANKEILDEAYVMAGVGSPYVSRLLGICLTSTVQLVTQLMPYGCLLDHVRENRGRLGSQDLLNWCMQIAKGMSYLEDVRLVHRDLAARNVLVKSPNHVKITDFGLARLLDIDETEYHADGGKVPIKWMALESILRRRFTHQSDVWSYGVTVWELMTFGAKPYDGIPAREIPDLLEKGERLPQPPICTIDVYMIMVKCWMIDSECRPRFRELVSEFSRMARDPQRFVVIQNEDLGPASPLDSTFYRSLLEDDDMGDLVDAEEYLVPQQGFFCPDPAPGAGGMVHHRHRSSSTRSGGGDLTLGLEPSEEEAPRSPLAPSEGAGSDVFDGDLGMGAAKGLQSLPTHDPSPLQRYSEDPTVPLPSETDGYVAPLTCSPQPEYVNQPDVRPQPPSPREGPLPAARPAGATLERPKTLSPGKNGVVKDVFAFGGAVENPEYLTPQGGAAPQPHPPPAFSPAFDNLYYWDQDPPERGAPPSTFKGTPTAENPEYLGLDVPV

[3] = reduced viability of SK-BR-3 breast cancer cells – cell-based, 24 h, human, pilot screen (AID 572;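 active = viability at or below 10% of carrier control in both of two separate runs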;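 note: compound exposure lasted between 18 and 24 h rather than exactly 24 h; 100% = carrier-treated control wells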); details: SK-BR-3 viability, CellTiter-Glo luminescence, at 10 µM, stronger effect = lower value
[4] = HUVEC growth inhibition – cell-based, human, primary screen (AID 575); details: HUVEC proliferation, CellTiter-Glo luminescence, 72 h; at 10 µM; stronger effect = lower value;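 note: 100% = median of untreated cell wells with 0.1% DMSO on each plate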
Method in brief: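 Assay system: Primary human umbilical vein endothelial cells | Quantity: 1250 cells per well | Medium: Supplemented EBM, 2% fetal bovine serum | Detection: CellTiter-Glo luminescence measuring cellular ATP | Read-out: % viability vs DMSO wells | Plate: Collagen-coated 384-well format | Times: 72 h exposure, 37 °C, 5% CO2, 30 min RT equilibration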

[5] = H69AR cell proliferation blockers – human, duplicate replicates, primary screen (AID 580;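 active = viability at or under a set limit in both replicates, limit being median viability minus 3 SD, cut at about 48% in these data, passing the limit was not always enough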;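 note: 100% = mean luminescence of untreated wells and 0% = no signal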); details: H69AR lung tumor cells viability, ATP luminescence, 72 h; at 10 µM; stronger effect = lower value
[6] = MRP1 drug-resistance reversers in H69AR cells – cell-based, doxorubicin co-treatment, pilot screen (AID 601;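 active = viability loss from added drug above about 55%, and viability with drug at most 40%, in both replicates, limit read from the data, passing the limit was not always enough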); details: CellTiter-Glo, 72 h, at 10 µM; for differential viability (reversal): stronger effect = higher value
[7] = yeast transport mutant growth inhibition pilot in 384-well plates, post-Golgi transport modulator project (AID 636; in the data active = inhibition above about 31%); details: absorbance 615 nm, about 18 h, stronger effect = higher value
[8] = growth suppression of yeast trafficking mutant, preliminary HTS, modulators of trafficking downstream of Golgi apparatus project, 1536-format plate, OD 615 nm (AID 637; in the data active = inhibition above about 30%); details: yeast transport mutant growth, absorbance 615 nm, 18 h; stronger effect = higher value
[9] = H69AR cells + 2 uM doxorubicin, measured here: viability with 2 uM doxorubicin, stronger effect = lower value
[10] = H69AR cells, compound alone cytotoxicity

| Compound | viability [1] | Her2 level [2] | viability [3] | viability [4] | viability [5] | differential viability (reversal) ([6]; H69AR cells + 2 uM doxorubicin) | viability [6, 9] | viability [6, 10] | inhibition [7] | inhibition [8] |
| --- | --- | --- | --- | --- | --- | --- | --- | --- | --- | --- |
| COC(=O)c1cccc(Oc2nc3c(c(=O)n(C)c(=O)n3C)n2C(C)C)c1 | 80.5% | 84% (inactive) | 80.5% (inactive) | 79.6% (inactive) | 79.6% (inactive) | -20.9% (inactive) | 101% | 79.6% | -2.93% (inactive) | 2% (inactive) |
| O=C(O)CCN1C(=O)c2ccccc2C1=O | 99% | 91% (inactive) | 99% (inactive) | 112% (inactive) | 97.5% (inactive) | -1.81% (inactive) | 99.4% | 97.5% | -2.24% (inactive) | 2.79% (inactive) |
| COc1ccc(C(=O)OCC(=O)NCc2ccco2)cc1OC | 110% | 89.5% (inactive) | 110% (inactive) | 102% (inactive) | 78.4% (inactive) | -3.74% (inactive) | 82.1% | 78.4% | -1.95% (inactive) | -6.23% (inactive) |
| COc1cccc(C(=O)OCn2nnc3ccccc3c2=O)c1 | 88% | 92.5% (inactive) | 88% (inactive) | 108% (inactive) | 114% (inactive) | 4.58% (inactive) | 109% | 114% | -0.13% (inactive) | 16.5% (inactive) |
| O=S1(=O)CCC(NS(=O)(=O)/C=C/c2ccccc2)C1 (stereo not given) | 110% | 104% (inactive) | 110% (inactive) | 93.4% (inactive) | 99.2% (inactive) | 9.1% (inactive) | 90.1% | 99.2% | -6.22% (inactive) | -3.11% (inactive) |
| Nc1nonc1NC(=O)CSc1nc2ccccc2s1 | 86% | 110% (inactive) | 86% (inactive) | 91.2% (inactive) | 90.8% (inactive) | 4.11% (inactive) | 86.7% | 90.8% | 6.18% (inactive) | -8% (inactive) |
| CC1=CC2=C(OC1N(C)C)c1cccc3cccc(c13)C2=O (stereo not given) | 106% | 65% (inactive) | 106% (inactive) | 83% (inactive) | 78.5% (inactive) | -0.375% (inactive) | 78.9% | 78.5% | 2.21% (inactive) | 6.17% (inactive) |
| Cc1[nH]n2c(=O)cc(Cc3ccccc3)nc2c1C#N | 97.5% | 80% (inactive) | 97.5% (inactive) | 97.1% (inactive) | 81.5% (inactive) | -10.1% (inactive) | 91.6% | 81.5% | -2.89% (inactive) | -1.45% (inactive) |
| CCCS(=O)(=O)N1CCCC(C(=O)N2CCC(Cc3ccccc3)CC2)C1 (stereo not given) | 91.5% | 96.5% (inactive) | 91.5% (inactive) | 85.9% (inactive) | 98.7% (inactive) | 1.65% (inactive) | 97.1% | 98.7% | -1.32% (inactive) | 4.92% (inactive) |
| O=C1CCCC2=C1C1(CCCC1)N=C(Nc1nc3ccccc3s1)N2 | 99.5% | 80% (inactive) | 99.5% (inactive) | 62.8% (inactive) | 79.5% (inactive) | 11.3% (inactive) | 68.2% | 79.5% | -4.21% (inactive) | -2.33% (inactive) |
| CCN(CC)S(=O)(=O)c1ccc(NC2c3ccccc3C(=O)N2CCN2CCOCC2)cc1 (stereo not given) | 101% | 105% (inactive) | 101% (inactive) | 85.2% (inactive) | 87% (inactive) | 10.8% (inactive) | 76.2% | 87% | -1.54% (inactive) | -0.83% (inactive) |
| O=C(CN1C(=O)c2cccc3cccc1c23)NCC1CCCO1 (stereo not given) | 104% | 116% (inactive) | 104% (inactive) | 98.8% (inactive) | 96.5% (inactive) | 1.85% (inactive) | 94.7% | 96.5% | 1.05% (inactive) | 1.97% (inactive) |
| Cc1c(C(=O)NCCC2=CCCCC2)oc2ccc(S(=O)(=O)N3CCC4(CC3)OCCO4)cc12 | 94.5% | 104% (inactive) | 94.5% (inactive) | 49.1% (inactive) | 48.1% (active) | -4.29% (inactive) | 52.4% | 48.1% | -10.8% (inactive) | -11.5% (inactive) |
| CCN(CC)S(=O)(=O)N1CCC(C(=O)NCC2COc3ccccc3O2)CC1 (stereo not given) | 94% | 114% (inactive) | 94% (inactive) | 109% (inactive) | 97.3% (inactive) | -9.32% (inactive) | 107% | 97.3% | -0.79% (inactive) | 3.65% (inactive) |
| C=CCN(C(=O)CNS(=O)(=O)c1ccccc1)C(C(=O)NCCOC)c1ccncc1 (stereo not given) | 100% | 103% (inactive) | 100% (inactive) | 97.6% (inactive) | 102% (inactive) | 5.81% (inactive) | 96.3% | 102% | -4.27% (inactive) | -9.84% (inactive) |
| CC(=O)c1ccc(OCC(O)CN2CC(C)OC(C)C2)cc1 (stereo not given) | 108% | 80.5% (inactive) | 108% (inactive) | 99.7% (inactive) | 105% (inactive) | 14% (inactive) | 91.3% | 105% | -5.19% (inactive) | 4.13% (inactive) |
